Measurements published in the EternaBench riboswitch data.

Tested on: MS2 coat protein
Assay: apparent Kd, MS2 coat protein; higher = weaker binding; RNA-MaP array; FMN 200 µM where present
Outline: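 Designs were transcribed by stalled E. coli RNA polymerase on Illumina sequencing-chip clusters. They were titrated with SNAP-549-labelled MS2 coat protein from 0.7 or 1.5 nM, doubling to 3 µM, in 100 mM Tris-HCl pH 7.5, 80 mM KCl, 4 mM MgCl2, BSA, DTT, yeast tRNA and Tween-20, without and then with constant ligand. The apparent Kd is the median of filtered per-cluster fits after normalisation of green signal to red-channel RNA signal and control-cluster median Fmax.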

[1] = designed as: OFF switch for flavin mononucleotide, no ligand
[2] = ligand present: flavin mononucleotide, designed as: OFF switch for flavin mononucleotide
[3] = designed as: ON switch for flavin mononucleotide, no ligand
[4] = ligand present: flavin mononucleotide, designed as: ON switch for flavin mononucleotide

Row | Sequence | apparent Kd [1] | apparent Kd [2] | apparent Kd [3] | apparent Kd [4]
1 | GUCCGCUCGUGAGGAUAUACAACACUGCUUCGGCAGUGUAUUAAGAUCACAUGAGGAUCACCCAUGUAGAAGGCACGAGCUGAU | 13.7 nM | 289 nM | – | –
2 | ACUAUACGAGGAUAUACUGACGGGCCUCAGGCAUACAUCAAACAUGAGGAUCACCCAUGUAGAAGGCGUAUACU | 79.4 nM | 29.2 nM | – | –
3 | AUUUCGUCAGGAUAUCCUAGUAAUUGUUUCAUAUUUACAAAGGAGAAGGGACAUGAGGAUCACCCAUGUUGGUC | 64.6 nM | 116 nM | – | –
4 | AACUUACAUGAGGAUCACCCAUGUGAGGAUAUAUAAAUAUAUAUGUUAUUGUAUGUUUGUAGAAGGCGCGUGAU | 52.2 nM | 51.2 nM | – | –
5 | UUCUCGAUGUAGAAGGCCGCGUCCGGCUCACGCGGAGGAUAUACAUGAGGAUCACCCAUGUGUUUGUGGCUUAUAUGGUACGAA | 43 nM | 212 nM | – | –
6 | CGGUUUCACAUUUUAGUGAUUUAUACAGAAGGCCAUACACAUGAGGAUCACCCAUGUCAGGAAUUGGAGGAUAUGUUAUUGACG | – | – | 6.1 nM | 4.4 nM
7 | AAUACACUCUAGGAUAUUCAUGCCAGCAGUAUCGAAGAAGGAGAGACAUGAGGAUCACCCAUGUGGAAGCUCCU | 13.1 nM | 16.4 nM | – | –
8 | AAGUCGCUAGGAGGAUAUACAUGAUCUCACACAUGUACCGCUCACGCCACAUGAGGAUCACCCAUGUAGAAGGCCUAGAGAGGU | 23.4 nM | 62.4 nM | – | –
9 | UGUUGUAUUACAGGAUAUCUAUUAGUUUUAAUUAGAGAAGGGUAUUCACAUGAGGAUCACCCAUGUAUAUACGAGGAAGUUGUG | – | – | 39.1 nM | 42.2 nM
10 | GGUGCGUUUGUGAGGAUAUGCUGGUCCUUGGAUCAGCAGAAGGCACAUGAGGAUCACCCAUGUGGUGUCGUACC | 447 nM | 47.3 nM | – | –
11 | GAGUAGUUGAAAGGAUAUCGAUUGUUAUAGAAUCGAGAAGGUUCUAACAUGAGGAUCACCCAUGUAGGACUAUUCCUGUGUAUC | – | – | 12.9 nM | 11 nM
12 | AUAAAACAUGAGGAUCACCCAUGUCAACAAAGUCGAGGAUAUGGGCAAAUAAAAUAAGAACCAGAAGGCGAAUAAC | – | – | 371 nM | 34.7 nM
13 | CCGGGACAUGAGGAUCACCCAUGUUUCGUUUGUAGUAAAGCACAGGAUAUGAUGAAACAGGUUUCUCAGAAGGGUGUUCCGAAA | – | – | 91 nM | 75.4 nM
14 | GGGUACAUCGGAGGAUAUCAUGUAAAUACAUGAGGAUCACCCAUGUCGAUGGAGACAGCGGAGAUUGAGAAGGCCGAUGUACCG | – | – | 105 nM | 190 nM
15 | AAUUAUUUACAGAAGGAGUAUGAUAAUGUUUUACUAGGAUAUGUAUACAUGAGGAUCACCCAUGUUAUUGUAGGUUUUUUAUGU | 12.7 nM | 9.65 nM | – | –
16 | GACCCUAAUGAGAAGGUGUGUAUAAAUUAUAUACAAGGAUAUCGGUCGAGCGUGUUGACAUGAGGAUCACCCAUGUUGAGGGUU | – | – | 26.8 nM | 10.4 nM
17 | AAAGAGCGAGGAUAUGCGUGCCGGUGCGGCCAGCCGAUGUGACAUGAGGAUCACCCAUGUAGAAGGCGCAGAAA | 14.3 nM | 14.7 nM | – | –
18 | UUGGAAGUCGUAGGAUAUGUAGGAUAUUCCUACAUGAGGAUCACCCAUGUUGACAUGGAAGAAGGACAGAAGGACGAUGUCCAU | – | – | 642 nM | 6.99 nM

Row | Sequence | apparent Kd [1] | apparent Kd [2] | apparent Kd [3] | apparent Kd [4]
19 | UUGGAGUUCGUAGGAUAUGUAGGAUAUUCCUACAUGAGGAUCACCCAUGUAUGCAUGGAAGAAGGACAGAAGGACGAGCUCCAU | – | – | 184 nM | 13 nM
20 | CAGUACUGAGGAUAUACAUGAGGAUCACCCAUGUGUUCCAGCUAGGAAACUAGCAUAAGUAGAAGGCAGUACUG | 21.2 nM | 354 nM | – | –
21 | GAGAGAGGGUGAGGAUAUUUAGUGAUAAUGAUAAGAGAAGGCACAGACAUGAGGAUCACCCAUGUGGGAAUAAUCCAGAGAGAG | – | – | 298 nM | 290 nM
22 | CCCGUGUUAGGAUAUACGGCACACCCACCAGCGGGUGUAUAGUAGAAGGAACAUGAGGAUCACCCAUGUAUAAC | 34.9 nM | 51.4 nM | – | –
23 | CUUUUGUGAGGAUAUCAGUAGUAAAUAAAUAAAAUUAAUACUGAGAAGGCACAUGAGGAUCACCCAUGUUCCUC | 33.1 nM | 162 nM | – | –
24 | UUAAAUCAUGUAGGAUAUGCAUGGCGAAGCUACGCAGAAGGACAUGAGGAUCACCCAUGUUAUAGCUACCGAUUAAGGUGGCAA | 92.9 nM | 246 nM | – | –
25 | ACAUGAGGAUCACCCAUGUAAAAUGAAGAAGGUAGAUACUUGAGGAUCACCCAUGUACAUGGGACUAAGGAUAUUCUAAUAAUU | – | – | 76.9 nM | 64.3 nM
26 | GUUAUUGACAAGAAGGCAAACAUGAGGAUCACCCAUGUUCUACAUGUAUAUUGAGGAUAUUGCCAAUACAUGAGGAUCACCCAG | 45 nM | 53.3 nM | – | –
27 | GGACGUGUCGUUUACAUGAGGAUCACCCAUGUCGAUGGACAUGAGGAUAUGGAUCCGAAUCGGAUCCAGAAGGCAUGCACGUCC | – | – | 85.3 nM | 18.9 nM
28 | CAGGAUAGAGGAUAUACAUAGAUACAGAUUCAUGUGAUCCUACAUGAGGAUCACCCAUGUAGAAGGCUAUCCUG | 315 nM | 39.5 nM | – | –
29 | ACUUCUAAGCAGAAGGCAGUCAUAGUAUUCGUCAUGUAGACAUGAGGAUCACCCAUGUAUAGUACUGAGGAUAUGCUUGGAUAG | 24 nM | 24.4 nM | – | –
30 | ACAUGACAUGAGGAUCACCCAUGUCGAUAAAAGCAAGGAUAUGGGCCCGAGUCGUUCGGACCAGAAGGUGCGUCUC | – | – | 23.6 nM | 18 nM
31 | AUAGGUUAAGGAGGAUAUAGAGGGAGAAGUACACAUGAGGAUCACCCAUGUAUUUAAUUAGUUUACUAGAAGGCUUAUGAUUGU | – | – | 46.6 nM | 53.8 nM
32 | AAUGAGACCGCAGGAUAUCCACAUGAGGAUCACCCAUGUUCUCAGACCGGAAGCACGAUCUGCGAGGAGAAGGGCGACCUCAUA | – | – | 716 nM | 53.1 nM
33 | AAUAACAGAGGAUAUACUGUUUUAUGUGUUUGUUAUUUUGAACAUGAGGAUCACCCAUGUAGAAGGCUGAAUAA | 24.6 nM | 22.1 nM | – | –
34 | CAUUUACAGGGAGGAUAUACAUGAGGAUCACCCAUGUCAUCAUACGAUCUUUCUUUUGUAUGAGUGUAGAAGGCCCAACUACCA | 13.6 nM | 14.6 nM | – | –
35 | GGCAUGUGAGGAUAUCUGAUGUCUAACUUCGGUUAGACAUCAGAGAAGGCACAUGAGGAUCACCCAUGUCUGCC | 68.4 nM | 79.8 nM | – | –
36 | AACUAACAUGAGGAUCACCCAUGUCAGGAUAUGCAACGAUCGAUCGAUCGAUCGAUCAGCAGAAGGGACACUAA | 20.1 nM | 36 nM | – | –
